Assay outcomes from PubChem BioAssay.
TAAR1 agonist – agonists of human TAAR1; Q96RJ0; CHO RD-HGA16 TAAR1, Fluo-8 calcium fluorescence; vehicle wells 0%, saturating PEA agonist 100%; activation, % at 3 µM; actives 0.99% (n = 360,000);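 active means activation above the mean activation of all test compounds in the run plus 3 SD, cut at about 38% in these data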
Target sequence (Q96RJ0 whole entry, looked up): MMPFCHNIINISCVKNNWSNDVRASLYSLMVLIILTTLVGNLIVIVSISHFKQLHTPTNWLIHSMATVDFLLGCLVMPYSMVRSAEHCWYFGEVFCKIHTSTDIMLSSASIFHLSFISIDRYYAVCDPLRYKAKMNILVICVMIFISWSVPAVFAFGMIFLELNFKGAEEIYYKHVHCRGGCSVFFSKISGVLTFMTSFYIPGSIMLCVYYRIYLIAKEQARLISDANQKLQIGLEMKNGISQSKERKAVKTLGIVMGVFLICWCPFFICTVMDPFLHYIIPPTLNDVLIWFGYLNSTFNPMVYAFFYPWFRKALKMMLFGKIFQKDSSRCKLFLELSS
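test system = CHO RD-HGA16 cells carrying human TAAR1 plus Gα16 | schedule = 17-24 h seeding, 75 min 37 °C dye, 30 min RT | compound dosing = 3 µM single concentration | control set = DMSO and PEA EC100 | replicates = n 1 | signal = Fluo-8 fluorescence, 5 s baseline then 140 s kinetic read | measure = percent activation vs PEA EC100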
TAAR1 antagonist – human TAAR1 antagonism; AID 624466; actives 1.5% (n = 360,000); Q96RJ0; CHO RD-HGA16 TAAR1, Fluo-8 calcium fluorescence, antagonist; inhibition, % at 3 µM;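 active means inhibition above a per-plate cutoff, the mean inhibition of test compounds on that plate plus 3 SD, cut at about 49% in these data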;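 further: 0% = DMSO plus EC80 beta-PEA response and 100% = DMSO alone without agonist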
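Test system – hTAAR1-expressing CHO RD-HGA16 cells, Gα16-coupled · Reagent – β-PEA at EC80 concentration, post-compound challenge · Compound dosing – 3 µM, single point · Timing – 140 s kinetic read after compound, 140 s after agonist · Detection – Fluo-8 intracellular calcium dye fluorescence, real-time kinetic reads · Control set – DMSO and EC80 PEA controls · Repeats – n of 1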
CHO parental Ca – counter-screen: ATP calcium response change in parental CHO cells; parental CHO-K1, ATP-induced calcium, Fluo-8 fluorescence; inhibition, % at 5.6 µM; actives 0.63% (n = 330,000);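 active means inhibition above that plate's mean sample inhibition plus 3 SD, cut at about 26% in these data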;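 further: 0% = ATP-challenged DMSO wells and 100% = DMSO wells without ATP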
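Assay system: parental CHO cells; Read-out basis: percent inhibition of ATP-evoked calcium rise, normalized to controls; Benchmarks: ATP and no-ATP DMSO wells; Compound dosing: single nominal dose of 5.6 µM per compound; Signal: Fluo-8 calcium dye fluorescence; Also added: ATP as calcium-mobilizing challenge; Repeats: singlicate.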
OX1R antag-1 – OX1R (human) antagonism; O43613; OX1R-expressing cells, FRET antagonist read-out; inhibition, % at 6.6 µM; actives 1.8% (n = 330,000); in the data active means inhibition mostly above about 38%, no sharp cut-off; inactive means mostly below about 40%;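 further: 0% = agonist challenge alone and 100% = reference antagonist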
Target sequence (O43613 whole entry, looked up): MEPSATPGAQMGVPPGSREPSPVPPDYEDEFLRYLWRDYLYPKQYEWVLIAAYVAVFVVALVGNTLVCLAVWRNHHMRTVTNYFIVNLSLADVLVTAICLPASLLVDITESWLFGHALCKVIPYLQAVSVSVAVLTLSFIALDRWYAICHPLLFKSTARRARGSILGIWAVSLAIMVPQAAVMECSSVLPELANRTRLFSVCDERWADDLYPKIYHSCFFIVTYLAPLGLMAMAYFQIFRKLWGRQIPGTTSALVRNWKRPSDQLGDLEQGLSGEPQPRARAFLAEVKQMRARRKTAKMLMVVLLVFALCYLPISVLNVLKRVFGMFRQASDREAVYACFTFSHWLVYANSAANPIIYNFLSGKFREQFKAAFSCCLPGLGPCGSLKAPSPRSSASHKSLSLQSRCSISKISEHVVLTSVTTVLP
GPR7 antagonist – antagonists of human GPR7 (neuropeptides B/W receptor 1); GPR7-expressing cells, fluorescence antagonist assay; actives 1.1% (n = 290,000); inhibition, % at 4.4 µM; AID 1861; in the data active means inhibition above about 16%, passing the limit was not always enough;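 further: cells stimulated with the agonist NPW; 0% = agonist with vehicle and 100% = vehicle without agonist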
OX1R antag-2 – antagonists of human orexin 1 receptor | actives 0.43% (n = 330,000) | inhibition, % at 5 µM | O43613 | CHO/OX1R cells, Fluo-8 calcium fluorescence, orexin A | AID 434989;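 active means inhibition above its plate's threshold, mean inhibition of all tested compounds on the plate plus 3 SD, cut at about 37% in these data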;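 further: 0% = orexin A challenge wells and 100% = SB-334867-A antagonist wells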
nonsel antag count – nonselective antagonism, TAAR1 counter-screen | AID 651780 | shares compounds with TAAR1 antagonist | inhibition, % at 3 µM | actives 77% (n = 2,400) | counterscreen cell line, calcium fluorescence, antagonist mode; in the data active means inhibition above about 22%;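 further: CHO-Ga16 host cells stimulated with ATP at an EC80 level; 0% = agonist EC80 plus vehicle and 100% = vehicle without agonist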
TAAR1 antag conf – human TAAR1 antagonism, confirmed; shares compounds with TAAR1 antagonist; TAAR1-expressing cells, fluorescence antagonist read-out; inhibition, % at 3 µM; actives 40% (n = 2,400); in the data active means inhibition above about 49%;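 further: CHO-Ga16 host cells challenged with agonist PEA near its EC80; 0% = agonist at EC80 plus vehicle and 100% = vehicle with no agonist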
Ga16 ag counter – counter-screen for TAAR1 antagonists: nonselective Ga16 agonists; shares compounds with TAAR1 antagonist; Ga16-expressing cells, calcium fluorescence, agonist counterscreen; activation, % at 3 µM; actives 18% (n = 2,400); AID 651953; in the data active means activation above about 12%;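 further: 0% = vehicle wells and 100% = saturating stimulus response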
TAAR1 ag count – TAAR1 agonism, antagonist counter-screen. activation, % at 3 µM. hTAAR1 cell line, fluorescence activation, agonist mode. actives 2% (n = 2,400). shares compounds with TAAR1 antagonist. AID 651955; in the data active means activation above about 37%;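 further: CHO cells stably expressing TAAR1 with calcium dye readout; 0% = DMSO vehicle and 100% = full agonist response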
* marks the source's active call; other numbers are inactive results; ! = not confirmed by another sample. An excerpt weighted towards active compounds, which were near 4.6% of everything screened.

How did COc1cc2c(cc1OC)C1=C(C#N)CN(C3CCCCC3)CN1CC2 do in these assays?
TAAR1 agonist: 8; TAAR1 antagonist: 53*; CHO parental Ca: -19; OX1R antag-1: 7; GPR7 antagonist: -17; OX1R antag-2: -31; nonsel antag count: 23*; TAAR1 antag conf: 34; Ga16 ag counter: 10; TAAR1 ag count: 7

How did O=C1N[C@@H](Cc2ccccc2)COC(=O)[C@@H](Cc2ccc(F)cc2)CC/C=C/C[C@H]1CC(=O)N(CCO)Cc1ccccc1 do in these assays?
TAAR1 agonist: 30; TAAR1 antagonist: 66*; CHO parental Ca: -10; OX1R antag-1: 13; OX1R antag-2: 20; nonsel antag count: 31*; TAAR1 antag conf: 44; Ga16 ag counter: 11; TAAR1 ag count: 15

What do the screens show for `CCOC(=O)Cc1csc(NC(=O)c2cc(-c3ccncc3)nc3ccccc23)n1`?
TAAR1 agonist: 14; TAAR1 antagonist: 64*; CHO parental Ca: -22; OX1R antag-1: 3; OX1R antag-2: -22; nonsel antag count: 33*; TAAR1 antag conf: 50*; Ga16 ag counter: 9; TAAR1 ag count: 7

Results for Cc1cn([C@H](C(=O)NCCCCCCCCCCC(=O)N2CCN(C(=O)OC(C)(C)C)CC2)[C@@H](C)O)nn1 ?
TAAR1 agonist: 21; TAAR1 antagonist: 63*; CHO parental Ca: -30; OX1R antag-1: 16; OX1R antag-2: -29; nonsel antag count: 24*; TAAR1 antag conf: 34; Ga16 ag counter: 11; TAAR1 ag count: 9

How did O=C(Nc1cccc(NC(=O)c2sc3ccccc3c2Cl)c1)c1ccco1 do in these assays?
TAAR1 agonist: 8; TAAR1 antagonist: 55*; CHO parental Ca: -22; OX1R antag-1: 76*; GPR7 antagonist: -13; OX1R antag-2: -6; nonsel antag count: 19; TAAR1 antag conf: 21; Ga16 ag counter: 2; TAAR1 ag count: -3

Results for O=C(c1nn(Cc2ccccc2)c(=O)c2ccccc12)N1CCN(C/C=C/c2ccccc2)CC1 ?
TAAR1 agonist: 10; TAAR1 antagonist: 50*; CHO parental Ca: -23; OX1R antag-1: 20; GPR7 antagonist: -4; OX1R antag-2: -18; nonsel antag count: 18; TAAR1 antag conf: 27; Ga16 ag counter: 3; TAAR1 ag count: 4

Results for COc1ccc(C2(SCC(N)C(=O)O)c3ccccc3-c3ccccc32)cc1 (configuration not stated) ?
TAAR1 agonist: 6; TAAR1 antagonist: -20

How did O=C(NCCc1ccccc1)c1ccc2c(c1)S(=O)(=O)c1ccccc1C2=O do in these assays?
TAAR1 agonist: 16; TAAR1 antagonist: 52*; CHO parental Ca: -19; OX1R antag-1: 24; OX1R antag-2: -25; nonsel antag count: 21; TAAR1 antag conf: 46; Ga16 ag counter: 7; TAAR1 ag count: 6

Results for O=c1oc(C2(O)CCCCC2)cc2ccc(/C=C/c3ccc(F)cc3)cc12 ?
TAAR1 agonist: 5; TAAR1 antagonist: 63*; CHO parental Ca: -19; OX1R antag-1: 9; OX1R antag-2: 6; nonsel antag count: 26*; TAAR1 antag conf: 24; Ga16 ag counter: 4; TAAR1 ag count: 4

How did Cc1ccccc1-c1nc(C(=O)NCC2CCCO2)cc2c1[nH]c1ccccc12 (configuration not stated) do in these assays?
TAAR1 agonist: 0; TAAR1 antagonist: 55*; CHO parental Ca: -23; OX1R antag-1: 14; GPR7 antagonist: 6; OX1R antag-2: -30; nonsel antag count: 28*; TAAR1 antag conf: 37; Ga16 ag counter: 5; TAAR1 ag count: 0

How did O=C(c1ccc(Br)o1)N(Cc1ccccc1)Cc1ccccc1 do in these assays?
TAAR1 agonist: 16; TAAR1 antagonist: 50*; CHO parental Ca: -30; OX1R antag-1: 24; GPR7 antagonist: -13; OX1R antag-2: -51; nonsel antag count: 13; TAAR1 antag conf: 14; Ga16 ag counter: 1; TAAR1 ag count: 0

Results for O/N=C(\c1ccccn1)C1CC1c1ccccc1 (configuration not stated) ?
TAAR1 agonist: -2; TAAR1 antagonist: -1; CHO parental Ca: -4; OX1R antag-1: 18; GPR7 antagonist: -10; OX1R antag-2: -13

What do the screens show for `c1ccc(-c2cc3nc(NCc4cccs4)nc(NCc4ccc5occc5c4)c3s2)cc1`?
TAAR1 agonist: 2; TAAR1 antagonist: -23

What do the screens show for `CCN=C(NCC)SC1CC(=O)N(c2ccc(OC)cc2)C1=O` (configuration not stated)?
TAAR1 agonist: 23; TAAR1 antagonist: 65*; CHO parental Ca: -5; OX1R antag-1: 22; GPR7 antagonist: 8; OX1R antag-2: -25; nonsel antag count: 30*; TAAR1 antag conf: 55*; Ga16 ag counter: 12*; TAAR1 ag count: 18

How did CN(C)S(=O)(=O)N(CC(=O)N1CCC(Cc2ccccc2)CC1)c1ccccc1 do in these assays?
TAAR1 agonist: 5; TAAR1 antagonist: 14; CHO parental Ca: -11; OX1R antag-1: 28; GPR7 antagonist: -5; OX1R antag-2: -16

How did CCCCNc1c(-c2ccc(-c3cccc(Cl)c3)cc2)nc2ccccn12 do in these assays?
TAAR1 agonist: 6; TAAR1 antagonist: 65*!; CHO parental Ca: 27; OX1R antag-1: 33; OX1R antag-2: -1; nonsel antag count: 31*; TAAR1 antag conf: 27; Ga16 ag counter: 19*; TAAR1 ag count: 14

How did Cc1cc(NC(=O)c2cccc([N+](=O)[O-])c2)no1 do in these assays?
TAAR1 agonist: 3; TAAR1 antagonist: -44; CHO parental Ca: -10; OX1R antag-1: 11; GPR7 antagonist: -21; OX1R antag-2: -16

Results for CCCCNC(=O)C1(C)CCCCCN1Cc1cc2ccccc2o1 (configuration not stated) ?
TAAR1 agonist: 9; TAAR1 antagonist: -16

How did C=CCN(C(=O)CCC(=O)Nc1cc(C)on1)C(C(=O)NC1CCCC1)c1ccc(C)cc1 (configuration not stated) do in these assays?
TAAR1 agonist: -2; TAAR1 antagonist: 2; CHO parental Ca: -22; OX1R antag-1: 14; GPR7 antagonist: -4; OX1R antag-2: -20
